Results on twelve compounds are retold here after ChEMBL document CHEMBL1141490, “Synthesis and evaluation of PSSRI-based inhibitors of Staphylococcus aureus multidrug efflux pumps” (Bioorg Med Chem Lett, 2008).

Values after ≈ are worked out from the molar mass of the structure shown. Some results are limits rather than exact numbers.

For assay [1], the system named is Staphylococcus aureus. Nature of the assay: Inhibition of NorA-mediated efflux in Staphylococcus aureus K2361. The class given is functional, organism-based.
Assay [2] concerns Staphylococcus aureus. Nature of the assay: Inhibition of MepA efflux pump in Staphylococcus aureus K2886 at 1.58 uM MIC assessed as fold reduction in ethidium bromide minimum inhibitory concentration. The class given is functional.
In assay [3] the test system is Staphylococcus aureus. The experiment in a line: Inhibition of NorA efflux pump in Staphylococcus aureus K2361 at 1.58 uM MIC assessed as fold reduction in ethidium bromide minimum inhibitory concentration. The class given is functional.
The subject of assay [4] is Escherichia coli. The experiment in a line: Antimicrobial activity against Escherichia coli K2203 over expressing AcrB efflux pump.
In assay [5] the test system is Staphylococcus aureus. The experiment in a line: Inhibition of NorA efflux pump in Staphylococcus aureus K2361 at 0.50 assessed as fold reduction in ethidium bromide minimum inhibitory concentration. Also noted: concentration or dose not given beside the values. The class given is functional.
Assay [6] has as its system Pseudomonas aeruginosa. The experiment in a line: Antimicrobial activity against Pseudomonas aeruginosa K3082. The class given is functional.
Assay [7] deals with Staphylococcus aureus. The experiment in a line: Antimicrobial activity against Staphylococcus aureus K2885. Type of assay: functional.
The subject of assay [8] is Staphylococcus aureus. Nature of the assay: Antimicrobial activity against Staphylococcus aureus K2886 over expressing MepA efflux pump. The class given is functional.
For assay [9], the system named is Escherichia coli. The experiment in a line: Antimicrobial activity against Escherichia coli K2201. Type of assay: functional.
Assay [10] has as its system Staphylococcus aureus. The experiment in a line: Inhibition of MepA efflux pump in Staphylococcus aureus K2886 at 1/2 MIC assessed as fold reduction in ethidium bromide minimum inhibitory concentration.
Assay [11] concerns Staphylococcus aureus. Nature of the assay: Antimicrobial activity against Staphylococcus aureus K1902. Type of assay: functional.
Assay [12] deals with Staphylococcus aureus. Nature of the assay: Antimicrobial activity against Staphylococcus aureus K2361 over expressing NorA efflux pump. The class given is functional.
Assay [13] relates to Staphylococcus aureus. Nature of the assay: Inhibition of MepA-mediated efflux in Staphylococcus aureus K2886. The class given is functional, organism-based. In short, it runs like this: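 Efflux from MepA-overexpressing S. aureus K2886, done in duplicate. Reported as mean total efflux over a 5 min time course.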
The test system of assay [14] is Pseudomonas aeruginosa. The experiment in a line: Antimicrobial activity against Pseudomonas aeruginosa K2184 over expressing MexB efflux pump. The class given is functional.
In assay [15] the test system is Staphylococcus aureus. Nature of the assay: Inhibition of NorA efflux pump in Staphylococcus aureus K2361 at 8.21 uM MIC assessed as fold reduction in ethidium bromide minimum inhibitory concentration. The class given is functional.
Assay [16] has as its system Staphylococcus aureus. The experiment in a line: Inhibition of MepA efflux pump in Staphylococcus aureus K2886 at 4.1 uM MIC assessed as fold reduction in ethidium bromide minimum inhibitory concentration. The class given is functional.
For assay [17], the system named is Staphylococcus aureus. The experiment in a line: Inhibition of MepA efflux pump in Staphylococcus aureus K2886 at 0.50 uM assessed as fold reduction in ethidium bromide minimum inhibitory concentration. Type of assay: functional.
Assay [18] deals with Staphylococcus aureus. Nature of the assay: Inhibition of MepA efflux pump in Staphylococcus aureus K2886 at 4.16 uM assessed as fold reduction in ethidium bromide minimum inhibitory concentration. Type of assay: functional.
In assay [19] the test system is Staphylococcus aureus. The experiment in a line: Inhibition of NorA efflux pump in Staphylococcus aureus K2361 at 8.32 uM assessed as fold reduction in ethidium bromide minimum inhibitory concentration. Type of assay: functional.
Assay [20] deals with Staphylococcus aureus. Nature of the assay: Inhibition of NorA efflux pump in Staphylococcus aureus K2361 at 0.79 uM MIC assessed as fold reduction in ethidium bromide minimum inhibitory concentration. Type of assay: functional. Put shortly:
(§1)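 Ethidium bromide MIC was determined for the pump-expressing S. aureus strain, alone and with the efflux inhibitor added at 1/4 or 1/2 of the inhibitor's own MIC against that strain. Potentiation is expressed as fold lowering of the ethidium bromide MIC. Parent strains SA-K1902 and SA-K2885 were tested in the same way at 1/2 MIC.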

In assay [21] the test system is Staphylococcus aureus. Nature of the assay: Inhibition of MepA efflux pump in Staphylococcus aureus K2886 at 0.39 uM assessed as fold reduction in ethidium bromide minimum inhibitory concentration. Type of assay: functional. Put shortly:
as §1

One may read the IC50 as the midpoint of a concentration-inhibition curve. The MIC is the smallest concentration in the dilution series that meets the test's criterion for growth inhibition.

Regarding `Fc1ccc([C@@H]2CCNC[C@H]2CNc2ccccc2)cc1`, in the assay with Staphylococcus aureus [1], the IC50 is more than 50 µM.
The compound `c1ccc(SC[C@H]2CCCNC2)cc1` displayed an IC50 in the assay on Staphylococcus aureus [1] of more than 50 µM.
Same read-out and setting: as for `c1ccc(OC[C@H]2CCCNC2)cc1`, the figure is more than 50 µM; as for `Fc1ccc([C@@H]2CCNC[C@H]2COc2ccccc2)cc1`, 22 µM.
On the same count and under the same terms, as for `c1ccc(NC[C@H]2CCCNC2)cc1`, the figure is more than 50 µM.
Turning to `Fc1ccc([C@@H]2CCNC[C@H]2/C=C/c2cc(Br)ccc2Cl)cc1`, the Fold change with Staphylococcus aureus [2] was 4; in the assay on Staphylococcus aureus [3] it was 16; in the assay on Staphylococcus aureus [5], 64; with Staphylococcus aureus [10], more than 32. The MIC against Escherichia coli [4] stood at 100 mg/L (≈ 253 µM); against Pseudomonas aeruginosa [6], 100 mg/L (≈ 253 µM); against Staphylococcus aureus [7], 25 mg/L (≈ 63.3 µM); against Staphylococcus aureus [8] it was 25 mg/L (≈ 63.3 µM); in the assay on Escherichia coli [9], 100 mg/L (≈ 253 µM); against Staphylococcus aureus [11], 25 mg/L (≈ 63.3 µM). Also, the MIC worked out at 25 mg/L (≈ 63.3 µM) in the assay on Staphylococcus aureus [12] and 100 mg/L (≈ 253 µM) against Pseudomonas aeruginosa [14]. Further, the values for the IC50 in the assay on Staphylococcus aureus [1] and in the assay on Staphylococcus aureus [13] were less than 10 µM and 20 µM, respectively.
With `Clc1ccc(Br)cc1OC[C@H]1CCCNC1`, the Fold change worked out at 16 with Staphylococcus aureus [15], 64 with Staphylococcus aureus [5], 2 in the assay on Staphylococcus aureus [16] and 8 in the assay on Staphylococcus aureus [17]. Also, the MIC is 100 mg/L (≈ 328 µM) against Pseudomonas aeruginosa [6]; 100 mg/L (≈ 328 µM) against Staphylococcus aureus [7]; more than 100 mg/L in the assay on Staphylococcus aureus [8]; 100 mg/L (≈ 328 µM) in the assay with Escherichia coli [9]; 100 mg/L (≈ 328 µM) in the assay with Staphylococcus aureus [11]; more than 100 mg/L against Staphylococcus aureus [12]. The compound further displayed an MIC with Pseudomonas aeruginosa [14] of 100 mg/L (≈ 328 µM). For the same compound, the values for the IC50 with Staphylococcus aureus [1] and in the assay on Staphylococcus aureus [13] were 40 µM and less than 10 µM, respectively.
Take `Clc1ccc(Br)cc1/C=C/[C@H]1CCCNC1`: the Fold change is 4 with Staphylococcus aureus [18], more than 128 with Staphylococcus aureus [5], 16 in the assay with Staphylococcus aureus [10] and 64 in the assay with Staphylococcus aureus [19]. In addition, the MIC in the assay with Escherichia coli [4] turned out to be 100 mg/L (≈ 333 µM); against Pseudomonas aeruginosa [6], 100 mg/L (≈ 333 µM); in the assay with Staphylococcus aureus [7] it was 100 mg/L (≈ 333 µM); in the assay on Staphylococcus aureus [8] it was 50 mg/L (≈ 166 µM); with Escherichia coli [9], 50 mg/L (≈ 166 µM); against Staphylococcus aureus [11] it was 100 mg/L (≈ 333 µM). Besides, the MIC in the assay with Staphylococcus aureus [12] and against Pseudomonas aeruginosa [14] was 100 mg/L (≈ 333 µM) throughout. Moreover, the results for the IC50 in the assay on Staphylococcus aureus [1] and in the assay on Staphylococcus aureus [13] were 45 µM and less than 10 µM, respectively.
In the assay on Staphylococcus aureus [1], `Fc1ccc([C@@H]2CCNC[C@H]2CSc2ccccc2)cc1` yielded an IC50 of 18 µM.
In the case of `Fc1ccc([C@@H]2CCNC[C@H]2COc2cc(Br)ccc2Cl)cc1`, the MIC against Escherichia coli [4] turned out to be 50 mg/L (≈ 125 µM); against Pseudomonas aeruginosa [6], 100 mg/L (≈ 251 µM); with Staphylococcus aureus [7], 6.25 mg/L (≈ 15.7 µM); in the assay on Staphylococcus aureus [8], 6.25 mg/L (≈ 15.7 µM); in the assay with Escherichia coli [9] it was 25 mg/L (≈ 62.7 µM); against Staphylococcus aureus [11], 12.5 mg/L (≈ 31.4 µM). Also, the MIC with Staphylococcus aureus [12] was 12.5 mg/L (≈ 31.4 µM); in the assay with Pseudomonas aeruginosa [14], 100 mg/L (≈ 251 µM). The Fold change in the assay on Staphylococcus aureus [5] came to 32; in the assay on Staphylococcus aureus [10], 8; in the assay with Staphylococcus aureus [20], 4; in the assay on Staphylococcus aureus [21], 4. For the same compound, the IC50 was less than 10 µM with Staphylococcus aureus [1] and 13 µM with Staphylococcus aureus [13].
In the assay with Staphylococcus aureus [1], `COc1ccc(OC[C@H]2CCCNC2)cc1` came in with an IC50 of more than 50 µM.
As for `Fc1ccc([C@@H]2CCNC[C@H]2COc2ccc3c(c2)OCO3)cc1` [PAROXETINE], the results for the 50% inhibitory concentration (IC50) in the assay with Staphylococcus aureus [1] and in the assay with Staphylococcus aureus [13] were 15 µM and less than 10 µM, respectively.
